Three compounds from ChEMBL document CHEMBL1148152, “Syncarpamide, a new antiplasmodial (+)-norepinephrine derivative from Zanthoxylum syncarpum” (J Nat Prod, 2004) can be followed below.

Activity calls are given as the source filed them. No cut-off for these calls is given here.

Data set [1] deals with Plasmodium falciparum. Kind of data set: Antiplasmodial activity against Plasmodium falciparum W2. Type of data set: functional, organism-based.
The subject of data set [2] is Plasmodium falciparum. Kind of data set: Antiplasmodial activity against Plasmodium falciparum D6. It is filed as functional, organism-based.
The test system of data set [3] is Vero. Kind of data set: Cytotoxicity against african green monkey Vero cells. Type of data set: cell-based. Conditions: chlorocebus sabaeus. In short, it runs like this:
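Cytotoxicity assay with doxorubicin and 5-fluorouracil as positive controls and DMSO as the vehicle (negative) control.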

Data set [4] concerns Staphylococcus aureus. Kind of data set: Antibacterial activity against Staphylococcus aureus ATCC 33591 by antimicrobial susceptibility test. Type of data set: functional, organism-based. In short, it runs like this:
(§1)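 Modified 96-well microplate broth assay run on purified compounds, giving IC50 and MIC values, against ATCC strains C. albicans 90028, C. neoformans 90113, and S. aureus 6535 and 33591. Amphotericin B and rifampin served as positive controls, with DMSO as the negative control.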

A further data set deals with Cryptococcus neoformans. Nature of the data set: […] activity against Cryptococcus neoformans ATCC 90113 by antimicrobial susceptibility test. Type of data set: functional, organism-based. In short, it runs like this: as §1
Data set [5] concerns Staphylococcus aureus. Nature of the data set: Antibacterial activity against Staphylococcus aureus ATCC 6535 by antimicrobial susceptibility test. Type of data set: functional, organism-based. In short, it runs like this: as §1
The test system of the next data set is Candida albicans. Kind of data set: Antifungal activity against Candida albicans B311 ATCC 90028 by antimicrobial susceptibility test. It is filed as functional, organism-based. In short, it runs like this:
as §1

Data set [6] has as its system Vero. Kind of data set: Cytotoxicity against african green monkey Vero cells at 56.42 uM. Conditions: chlorocebus sabaeus. It is filed as cell-based.

A word on the IC50: it is the concentration that inhibits the measured activity by half. Turning to `COc1ccc([C@@H](CNC(=O)/C=C/c2ccccc2)OC(=O)/C=C/c2ccccc2)cc1OC` [SYNCARPAMIDE], the IC50 with Plasmodium falciparum [1] stood at 3.06 µM; in the data set on Plasmodium falciparum [2] it was 2.04 µM. Further, the Activity entry in the data set with Vero [3] was “Not Active”.
As for `CC(C)(O)[C@@H]1Cc2cc3ccc(=O)oc3cc2O1`, the result in the data set with Staphylococcus aureus [4], with Cryptococcus neoformans, in the data set on Staphylococcus aureus [5], with Plasmodium falciparum [1], in the data set with Plasmodium falciparum [2] and in the data set on Candida albicans was inactive.
Consider `COc1c(O)ccc2c1cnc1c3cc4c(cc3ccc21)OCO4` [DECARINE], for which the result in the data set on Staphylococcus aureus [4], in the data set with Cryptococcus neoformans and in the data set with Staphylococcus aureus [5] was Active. The Activity result in the data set on Vero [6] was “Active”; with Vero [3], “Not Active”. The IC50 in the data set with Plasmodium falciparum [1] amounted to 0.88 µM; in the data set with Plasmodium falciparum [2] it was 1.44 µM.
